Experimental data taken from ChEMBL document CHEMBL1156597, “Structure-activity relationship of kahalalide F synthetic analogues” (J Med Chem, 2008).

Tests used:
DU-145 = assay: Cytotoxicity against human DU145 cells after 48 hrs by SRB assay; assay type: functional, cell-based; details: Homo sapiens, DU-145, 48 h; for CC50: read-out: LC50 (the source's name)
Outline: (§1)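 Cells grown in RPMI 1640 with 10% FBS and penicillin/streptomycin at 37 °C and 5% CO₂, trypsinized, then seeded at 5 × 10³/well. After 18 h drug-free attachment, samples in DMSO/EtOH/PBS (0.5:0.5:99) were added for 48 h continuous exposure. Cells were fixed with cold TCA (1 h, 4 °C) and stained with SRB (10 min). Tris-solubilized stain read at 490 nm. Triplicate wells, mean ± SD; GI₅₀ derived.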

[1] = Cytotoxicity against human IGROV cells after 48 hrs by SRB assay; assay type: functional; details: for CC50: read-out: LC50 (the source's name); outline: as §1
[2] = Cytotoxicity against human IGROV-ET cells after 48 hrs by SRB assay; assay type: functional; details: for CC50: read-out: LC50 (the source's name); outline: as §1
SK-BR-3 = assay: Cytotoxicity against human SKBR3 cells after 48 hrs by SRB assay; assay type: functional; details: SK-BR-3, 48 h; for CC50: read-out: LC50 (the source's name); outline: as §1
SK-MEL-28 = assay: Cytotoxicity against human SK-MEL-28 cells after 48 hrs by SRB assay; assay type: functional, cell-based; details: Homo sapiens, SK-MEL-28, 48 h; for CC50: read-out: LC50 (the source's name); outline: as §1
A549 = assay: Cytotoxicity against human A549 cells after 48 hrs by SRB assay; assay type: functional, cell-based; details: Homo sapiens, A549, 48 h; outline: as §1
K562 = assay: Cytotoxicity against human K562 cells after 48 hrs by SRB assay; assay type: functional; details: K562, 48 h; for CC50: read-out: LC50 (the source's name); outline: as §1
PANC-1 = assay: Cytotoxicity against human PANC1 cells after 48 hrs by SRB assay; assay type: functional; details: PANC-1, 48 h; for CC50: read-out: LC50 (the source's name); outline: as §1
HT-29 = assay: Cytotoxicity against human HT29 cells after 48 hrs by SRB assay; assay type: functional, cell-based; details: Homo sapiens, HT-29, 48 h; for CC50: read-out: LC50 (the source's name); outline: as §1
LoVo [3] = assay: Cytotoxicity against human LoVo cells after 48 hrs by SRB assay; assay type: functional; details: for CC50: read-out: LC50 (the source's name)
LoVo [4] = assay: Cytotoxicity against human doxorubicin resistant LoVo cells after 48 hrs by SRB assay; assay type: functional; details: for CC50: read-out: LC50 (the source's name); outline: as §1
HeLa = assay: Cytotoxicity against human HeLa cells after 48 hrs by SRB assay; assay type: functional; details: for CC50: read-out: LC50 (the source's name); outline: as §1
[5] = Cytotoxicity against human HeLa-APL cells after 48 hrs by SRB assay; assay type: functional; outline: as §1

| SMILES | CC50 (DU-145) [nM] | CC50 [1] [nM] | CC50 [2] [nM] | CC50 (SK-BR-3) [nM] | GI50 (SK-MEL-28; read-out: GI50) [nM] | CC50 (SK-MEL-28) [nM] | LC50 (A549) [nM] | GI50 (K562) [nM] | TGI (K562) [nM] | CC50 (K562) [nM] | CC50 (PANC-1) [nM] | CC50 (HT-29) [nM] | GI50 (LoVo [3]) [nM] | TGI (LoVo [3]) [nM] | CC50 (LoVo [3]) [nM] | GI50 (LoVo [4]) [nM] | TGI (LoVo [4]) [nM] | CC50 (LoVo [4]) [nM] | CC50 (HeLa) [nM] | LC50 (concentration giving 50% net cell kill) [5] [nM] | other results |
| --- | --- | --- | --- | --- | --- | --- | --- | --- | --- | --- | --- | --- | --- | --- | --- | --- | --- | --- | --- | --- | --- |
| C/C=C1\NC(=O)[C@H](Cc2ccc(O)cc2)NC(=O)[C@@H](C(C)C)NC(=O)[C@@H]([C@H](C)CC)NC(=O)[C@H](NC(=O)[C@H](NC(=O)[C@H](CCCN)NC(=O)[C@H]2CCCN2C(=O)[C@H](NC(=O)[C@@H](NC(=O)[C@@H](NC(=O)[C@H](NC(=O)CC[C@@H](C)CC)C(C)C)[C@@H](C)O)C(C)C)C(C)C)[C@H](C)CC)[C@H](C)OC(=O)[C@H](C(C)C)NC1=O | 1930 | 970 | 1000 | 184 | 2370 | 2100 | 1840 | 4920 | 4300 | 2700 | 2020 | 748 | 1830 | 2310 | 2690 | 1030 | 1720 | 2170 | 2100 | 1980 | TGI (SK-MEL-28): 3820 nM; GI50 (HeLa): 3620 nM; TGI (HeLa): 4340 nM |
| C/C=C1\NC(=O)[C@H](Cc2ccc(F)c(F)c2)NC(=O)[C@@H](C(C)C)NC(=O)[C@@H]([C@H](C)CC)NC(=O)[C@H](NC(=O)[C@H](NC(=O)[C@H](CCCN)NC(=O)[C@H]2CCCN2C(=O)[C@H](NC(=O)[C@@H](NC(=O)[C@@H](NC(=O)[C@H](NC(=O)CCCC(C)C)C(C)C)[C@@H](C)O)C(C)C)C(C)C)[C@H](C)CC)[C@H](C)OC(=O)[C@H](C(C)C)NC1=O | 243 | 156 | 515 | 134 | 128 | 323 | 968 | 732 | 1090 | 1610 | 1650 | 90.4 | 12.8 | 21.2 | 25.9 | 18.4 | 20.5 | 52.8 | 466 | 271 | GI50 (DU-145): 131 nM; GI50 (DU-145; read-out: GI50): 43 nM; GI50 [1]: 86.8 nM; GI50 ([1]; read-out: GI50): 37.9 nM; TGI [2]: 76.7 nM; GI50 ([2]; read-out: GI50): 47 nM; GI50 (SK-BR-3): 31.9 nM; GI50 (SK-BR-3; read-out: GI50): 30 nM; GI50 (SK-MEL-28): 203 nM; GI50 (A549): 293 nM; GI50 (A549; read-out: GI50): 137 nM; GI50 (PANC-1): 575 nM; TGI (PANC-1): 979 nM; GI50 (HT-29): 30.4 nM; TGI (HT-29): 28.7 nM; GI50 (HeLa): 98.1 nM; TGI (HeLa): 177 nM; GI50 [5]: 155 nM; TGI [5]: 166 nM |
| C/C=C1\NC(=O)[C@H](Cc2ccccc2)NC(=O)[C@@H](C(C)C)NC(=O)[C@@H]([C@H](C)CC)NC(=O)[C@H](NC(=O)[C@H](NC(=O)[C@H](CCCNC(=O)/C=C/CCC)NC(=O)[C@H]2CCCN2C(=O)[C@H](NC(=O)[C@@H](NC(=O)[C@@H](NC(=O)[C@H](NC(=O)CCCC(C)C)C(C)C)[C@@H](C)O)C(C)C)C(C)C)[C@H](C)CC)[C@H](C)OC(=O)[C@H](C(C)C)NC1=O | 876 | 467 | 517 | 102 | 814 | 1120 | 1090 | 1240 | 1820 | 1820 | 1670 | 268 | 75.6 | 82.4 | 90.6 | 140 | 116 | 96.9 | 908 | 802 | GI50 (DU-145): 876 nM; GI50 (DU-145; read-out: GI50): 661 nM; GI50 [1]: 221 nM; GI50 ([1]; read-out: GI50): 179 nM; GI50 [2]: 250 nM; GI50 ([2]; read-out: GI50): 205 nM; GI50 (SK-BR-3): 67.8 nM; GI50 (SK-BR-3; read-out: GI50): 55.7 nM; TGI (SK-MEL-28): 1120 nM; TGI (A549): 1090 nM; GI50 (A549; read-out: GI50): 619 nM; GI50 (PANC-1): 1670 nM; TGI (PANC-1): 1670 nM; GI50 (HT-29): 126 nM; TGI (HT-29): 103 nM; GI50 (HeLa): 407 nM; TGI (HeLa): 670 nM; GI50 [5]: 503 nM; TGI [5]: 514 nM |
| C/C=C1\NC(=O)[C@H](c2ccccc2)NC(=O)[C@@H](C(C)C)NC(=O)[C@@H]([C@H](C)CC)NC(=O)[C@H](NC(=O)[C@H](NC(=O)[C@H](CCCN)NC(=O)[C@H]2CCCN2C(=O)[C@H](NC(=O)[C@@H](NC(=O)[C@@H](NC(=O)[C@H](NC(=O)CCCC(C)C)C(C)C)[C@@H](C)O)C(C)C)C(C)C)[C@H](C)CC)[C@H](C)OC(=O)[C@H](C(C)C)NC1=O | 872 | 498 | 536 | 360 | 1110 | 1110 | 1090 | 1810 | 1810 | 1810 | 1660 | 416 | 417 | 533 | 341 | 409 |  | 333 | 903 | 912 | GI50 (DU-145): 872 nM; GI50 (DU-145; read-out: GI50): 872 nM; GI50 [1]: 720 nM; GI50 ([1]; read-out: GI50): 503 nM; GI50 [2]: 797 nM; GI50 ([2]; read-out: GI50): 806 nM; TGI (SK-BR-3): 386 nM; GI50 (SK-BR-3; read-out: GI50): 438 nM; TGI (SK-MEL-28): 1110 nM; TGI (A549): 1090 nM; GI50 (A549; read-out: GI50): 1090 nM; GI50 (PANC-1): 1660 nM; TGI (PANC-1): 1660 nM |
| C/C=C1\NC(=O)[C@@H]2C[C@@H]3CCCC[C@@H]3N2C(=O)[C@@H](C(C)C)NC(=O)[C@@H]([C@H](C)CC)NC(=O)[C@H](NC(=O)[C@H](NC(=O)[C@H](CCCN)NC(=O)[C@H]2CCCN2C(=O)[C@H](NC(=O)[C@@H](NC(=O)[C@@H](NC(=O)[C@H](NC(=O)CC[C@@H](C)CC)C(C)C)[C@@H](C)O)C(C)C)C(C)C)[C@H](C)CC)[C@H](C)OC(=O)[C@H](C(C)C)NC1=O | 1070 | 582 | 507 | 138 | 1150 | 1120 | 1070 | 4750 | 4040 | 2670 | 2000 | 677 | 1210 | 1920 | 2420 | 358 | 433 | 527 | 1050 | 1000 | TGI (DU-145): 1250 nM; GI50 (DU-145; read-out: GI50): 1460 nM; GI50 [1]: 871 nM; GI50 ([1]; read-out: GI50): 1820 nM; GI50 [2]: 827 nM; GI50 ([2]; read-out: GI50): 1590 nM; TGI (SK-BR-3): 887 nM; GI50 (SK-BR-3; read-out: GI50): 700 nM; TGI (SK-MEL-28): 1140 nM; TGI (A549): 1250 nM; GI50 (A549; read-out: GI50): 1460 nM; GI50 (PANC-1): 2580 nM; TGI (PANC-1): 3670 nM; GI50 (HeLa): 1560 nM; TGI (HeLa): 1270 nM; GI50 [5]: 1260 nM; TGI [5]: 1120 nM |
| C/C=C1\NC(=O)[C@H](Cc2ccc(-c3ccccc3)cc2)NC(=O)[C@@H](C(C)C)NC(=O)[C@@H]([C@H](C)CC)NC(=O)[C@H](NC(=O)[C@H](NC(=O)[C@H](CCCN)NC(=O)[C@H]2CCCN2C(=O)[C@H](NC(=O)[C@@H](NC(=O)[C@@H](NC(=O)[C@H](NC(=O)CCCC(C)C)C(C)C)[C@@H](C)O)C(C)C)C(C)C)[C@H](C)CC)[C@H](C)OC(=O)[C@H](C(C)C)NC1=O | 129 | 564 | 536 | 968 | 190 | 644 | 947 |  |  | 1420 | 1400 | 516 | 184 | 268 | 317 | 177 | 239 | 284 | 812 | 1120 | GI50 (DU-145): 146 nM; GI50 (DU-145; read-out: GI50): 166 nM; GI50 [1]: 159 nM; GI50 ([1]; read-out: GI50): 253 nM; GI50 [2]: 230 nM; GI50 ([2]; read-out: GI50): 134 nM; TGI (SK-BR-3): 183 nM; GI50 (SK-BR-3; read-out: GI50): 68.9 nM; GI50 (SK-MEL-28): 214 nM; TGI (A549): 56.6 nM; GI50 (A549; read-out: GI50): 52.1 nM; GI50 (PANC-1): 1240 nM; TGI (PANC-1): 1330 nM; GI50 (HT-29): 214 nM; TGI (HT-29): 187 nM; GI50 (HeLa): 220 nM; TGI (HeLa): 372 nM; GI50 [5]: 482 nM; TGI [5]: 762 nM |
